Rows were chosen to be rich in hits. Some 1.6% of all compounds tested hit in one or more screens of this group.
CTSL1 counter – cathepsin L1 inhibition, PFM18AAP counter-screen. recombinant F. hepatica cathepsin L1, Z-Leu-Arg-MCA fluorescence. hit rate 0.49% among 300,000. inhibition, % at 5.96 µM. AID 1906;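 active = inhibition above the mean of all tested compounds plus 3 SD, set per screening campaign, cut at about 17% in these data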;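 also: 0% = plate median of test compound wells and 100% = 1 µM Z-Phe-Ala-diazomethylketone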
HKDC1 inhibitor – blocks human hexokinase HKDC1 activity; Q2TB90; recombinant HKDC1, G6PDH/diaphorase resazurin coupled fluorescence; inhibition, % at 20 µM; hit rate 0.16% among 340,000;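 active = inhibition above about 35% when tested at 20 µM, limit read from the data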;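 also: plate controls were DMSO wells with enzyme for no effect and DMSO wells lacking enzyme for full effect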
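Assay system: recombinant HKDC1 hexokinase; detection: coupled resazurin fluorescence, excitation 525 nm, emission 613 nm; benchmarks: DMSO-plus-enzyme-mix negative control, buffer-substituted positive control; compound dosing: single 20 µM dose; schedule: 90 min at room temperature in dark; also added: glucose plus 1 mM ATP as hexokinase substrates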
UCH37 inh – blocks the human deubiquitinase UCH37; Q9Y5K5; purified proteasome/UCH37, Ub-AMC cleavage fluorescence; inhibition, % (test concentration not listed); hit rate 0.33% among 330,000; AID 588478;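 active = mean inhibition over replicate wells above about 20%, limit read from the data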;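 also: 0% = compound-free wells with enzyme and 100% = wells lacking proteasome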
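Assay system: Proteasome-bound UCH37. Buffer or medium: pH 7.4 Tris-HCl (50 mM) with ovalbumin, ATP-MgCl2, DTT. Incubation: 30 min preincubation with enzyme, 25 min cleavage at room temperature. Measured by: fluorescence, ex 355 nm, em 460 nm. Read-out basis: percent inhibition. Control set: wells without proteasome as full block, compound-free enzyme plus substrate as uninhibited.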
PAD4 FP inh – PAD4 (human) enzyme inhibition. Q9UM07. recombinant PAD4, RCA probe fluorescence polarization. inhibition, % at 6.36 µM. hit rate 0.41% among 330,000;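 active = percent inhibition above a cutoff equal to the mean of all tested compounds plus 3 SD, cut at about 15% in these data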;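 also: 0% = PAD4 with RCA probe and DMSO and 100% = probe without PAD4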
Target sequence (Q9UM07 whole entry, looked up): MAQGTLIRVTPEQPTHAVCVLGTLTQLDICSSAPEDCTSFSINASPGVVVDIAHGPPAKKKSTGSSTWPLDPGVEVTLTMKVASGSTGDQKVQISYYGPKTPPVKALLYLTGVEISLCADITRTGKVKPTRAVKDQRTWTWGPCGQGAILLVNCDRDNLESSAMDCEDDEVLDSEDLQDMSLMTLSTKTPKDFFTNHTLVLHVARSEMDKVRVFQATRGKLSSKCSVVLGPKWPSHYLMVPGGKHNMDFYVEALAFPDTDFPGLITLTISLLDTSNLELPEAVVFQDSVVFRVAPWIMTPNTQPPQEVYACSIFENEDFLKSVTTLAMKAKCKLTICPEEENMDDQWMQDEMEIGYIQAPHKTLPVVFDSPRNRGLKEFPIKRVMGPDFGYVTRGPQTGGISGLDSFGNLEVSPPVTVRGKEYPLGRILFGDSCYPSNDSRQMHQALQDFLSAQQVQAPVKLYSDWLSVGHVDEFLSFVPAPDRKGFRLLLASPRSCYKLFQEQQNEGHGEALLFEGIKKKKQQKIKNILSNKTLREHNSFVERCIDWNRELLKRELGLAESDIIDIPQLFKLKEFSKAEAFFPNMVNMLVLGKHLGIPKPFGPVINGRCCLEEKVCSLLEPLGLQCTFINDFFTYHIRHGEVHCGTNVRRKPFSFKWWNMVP
TDP2 absorb – blocks human TDP2 phosphodiesterase activity; O95551; recombinant TDP2, T5PNP hydrolysis, p-nitrophenol absorbance 415 nm; inhibition, % at 12.8 µM; hit rate 0.34% among 370,000;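 active = inhibition above the mean of all tested compounds plus 3 SD, set per campaign, cut at about 25% in these data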;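 also: 0% = DMSO with enzyme and 100% = buffer with substrate but no TDP2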
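Incubation: 2 h at 37 °C; Test system: recombinant human TDP2; Quantity: enzyme 120 nM; Read-out basis: percent inhibition; Medium: 50 mM Tris-HCl pH 7.5 with Mg2+, KCl, DTT, BSA; Repeats: single replicate; Compound: 12.8 µM single point, 1% DMSO; Signal: epi absorbance; Reagent: 5 mM T5PNP chromogenic substrate; Benchmarks: no-enzyme high, DMSO-plus-enzyme low.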
GSTO1 counter – counter-screen for RBBP9 inhibitors: inhibitors of human GSTO1; AID 1974; inhibition, % at 5.96 µM; P78417; hit rate 1.1% among 300,000; recombinant GSTO1, activity-based probe fluorescence polarization;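 active = inhibition above the campaign mean inhibition plus 3 SD, cut at about 35% in these data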;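 also: 0% = GSTO1-1 with DMSO and 100% = wells lacking GSTO1-1 enzyme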
The depositor's hits bear a star; . = no result given.

SMILES	CTSL1 counter	HKDC1 inhibitor	UCH37 inh	PAD4 FP inh	TDP2 absorb	GSTO1 counter
O=C(CN(Cc1ccccc1)S(=O)(=O)c1ccccc1)NN=Cc1ccc2c(c1)OCO2	.	.	4.8	.	.	.
COc1ccc(N2CSC3=C(C#N)C(c4cc(OC)c(OC)cc4OC)CC(=O)N3C2)c(OC)c1 (centres undefined)	3.0	12.5	5.5	-9.1	-7.1	38.7*
CC(C)C(=O)NNC(=O)CSc1ncnc2c1cnn2-c1ccccc1Cl	43.9*	-12.9	6.5	2.2	-13.0	-5.8
N#C/C(=C(/O)CSc1ccccc1C(=O)O)c1nc2ccccc2s1	5.5	4.5	20.6*	2.0	7.6	26.0
CCOc1cc(C=NNS(=O)(=O)c2ccccc2)ccc1OS(=O)(=O)c1ccc(C)cc1	.	.	4.0	.	.	.
COc1ccc(CCn2c(NCc3ccco3)nc3c2c(=O)[nH]c(=O)n3C)cc1	3.1	-0.2	-1.4	0.7	-6.8	3.4
CCOC(=O)N1CCN(C2=C(NS(=O)(=O)c3ccc(Br)cc3)C(=O)c3ccccc3C2=O)CC1	.	.	.	.	15.0	.
CC1CCC/C(=C\c2ccccc2)C1=NO (centres undefined)	.	.	2.9	.	.	.
COc1ccc(C(=O)NN=Cc2ccc(OC)c(COc3c(F)c(F)cc(F)c3F)c2)cc1	.	.	-18.7	.	.	.
NC(=S)N/N=C/c1cc([N+](=O)[O-])ccc1OCCOc1ccccc1	81.0*	-3.1	.	1.6	-2.6	8.6
O=C(CCl)Nc1ccc(Oc2cnc3ccccc3n2)cc1	22.8*	1.5	1.0	0.7	-8.4	86.5*
O=C(CNC(=O)c1ccco1)OC(C(=O)c1ccccc1)c1ccccc1 (centres undefined)	18.6*	5.7	3.0	-0.3	-8.4	-0.4
Cc1ccccc1C(OCC(O)CN1CCC(C(N)=O)CC1)c1ccccc1 (centres undefined)	-3.9	-3.7	1.0	-1.0	11.7	0.7
CSc1nccc(NN=Cc2ccccc2)n1	.	.	4.6	.	.	.
COc1ccc2c3c(cccc13)C(=O)N(O)C2=O	-3.4	0.1	-64.8	4.5	2.0	-4.1
O=C(O)[C@H](Cc1ccccc1)NC(=O)N1CCN(c2ccccc2)CC1	17.2*	-4.6	3.2	-0.1	8.2	10.7
O=C(NC1CCN(Cc2ccc(F)cc2)CC1)c1ccccc1	5.5	-7.5	1.7	-4.3	5.4	-4.1
N#CC1=C(N)Oc2n[nH]c(-c3cccs3)c2C1c1cccnc1 (centres undefined)	0.0	-1.3	5.7	-10.3	7.8	34.6
O=C(c1ccccc1)N1CCN(C(=O)c2cc3ccccc3o2)CC1	3.1	-1.5	27.2*	2.0	0.4	9.0
CN(CC(=O)Nc1ccc(F)cc1)C(=O)COC(=O)CNC(=O)c1ccc(Cl)cc1Cl	21.2*	-1.9	0.3	2.5	-2.9	4.4
Cc1nn(-c2ccccc2)cc1C=NNC(=O)c1cccs1	.	.	-21.1	.	.	.
N#Cc1nc(N2CCOCC2)nc(N2CCOCC2)n1	48.3*	-6.5	4.6	9.0	-5.2	-1.4
O=C(Nc1ccccc1)c1nn(-c2ccccc2)c(=O)cc1C(F)(F)F	2.3	3.2	4.1	-3.6	-5.1	9.1
COC(=O)c1cc(O)cc(OC)c1Oc1cc(C)cc(O)c1C(=O)O	3.3	12.8	6.1	-4.4	-15.1	36.2*
Cc1ccc(S(=O)(=O)/N=C2\C=C(NS(=O)(=O)c3ccccc3)C(=O)c3ccccc32)c(C)c1	.	27.3	.	.	3.4	.
SMILES	CTSL1 counter	HKDC1 inhibitor	UCH37 inh	PAD4 FP inh	TDP2 absorb	GSTO1 counter
Cc1ccc(S(=O)(=O)/N=C2/NC(=O)/C(=C\c3ccccc3)S2)cc1	.	11.3	12.0	-7.0	9.3	.
COc1ccc(C=NNC(=O)c2cc(OC)c(OC)c(OC)c2)cc1CN1CCc2cc(OC)c(OC)cc2C1C (centres undefined)	.	.	4.8	.	.	.
CCCCN(C)CCNC(=O)C(NC(=O)C1CCC(C)CC1)C(C)C (centres undefined)	55.7*	-2.7	5.1	1.5	-16.0	-3.9
CCc1cc(Cn2nc(C(=O)O)cc2-c2ccccc2)on1	-0.9	-5.3	22.1*	-1.8	8.9	1.5
O=C(NCC(c1cccs1)N1CCOCC1)c1ccccc1NS(=O)(=O)c1ccc(Cl)c([N+](=O)[O-])c1 (centres undefined)	-2.4	21.9	0.4	-2.1	2.7	50.2*
CCCCCOC(=O)C1C2C=CC3(CN(c4ccccc4C)C(=O)C13)O2 (centres undefined)	18.6*	2.3	4.7	3.1	-8.6	5.2
Oc1ccc(NCc2cccc(OCc3ccc(F)cc3)c2)cc1	-3.8	3.4	-2.8	-1.9	14.4	76.8*
COc1cc(/C=C2/C(=O)NN(c3ccc(F)cc3)C2=O)cc(Cl)c1O	0.2	8.5	13.0	-1.9	10.3	5.9
O=C1/C(=C/c2ccncc2)SC(=S)N1Nc1ccccc1	-0.3	-13.2	6.1	-6.6	0.6	36.1*
O=C(Nc1ccc(Br)cn1)C1CCCN1S(=O)(=O)c1ccccc1 (centres undefined)	2.0	-3.8	29.5*	2.2	-3.8	6.7
O=C(Cc1ccc(O)cc1)NCCNC(=S)NCc1ccccc1	25.2*	-1.2	2.5	0.7	6.7	23.3
O=C(NN=Cc1ccco1)Nc1ccccc1	.	.	4.5	.	.	.
Cc1ccc(S(=O)(=O)N(CC(=O)NN=Cc2cccs2)c2cccc3cccnc23)cc1	.	.	1.5	.	.	.
CC1CCc2[nH]c3ccc(C(=O)O)cc3c2C1 (centres undefined)	-0.1	-5.7	4.5	-8.7	-15.9	1.8
COc1ccc(CC(=O)Nc2ccc(OC)nc2)cc1	-3.9	18.1	1.0	-0.2	-0.2	9.2
CSc1nncc(C(C)=NNc2ccccc2C)n1	.	.	7.6	.	.	.
COc1cccc(N=Cc2nc(-c3ccccc3)oc2OC(C)=O)c1	28.0*	-2.2	6.0	-2.8	6.4	6.5
CC1CCCC(C)N1/N=C/c1ccc(O)c(O)c1 (centres undefined)	0.8	-0.6	.	4.5	-6.3	35.9*
C[C@@H]1CN(S(=O)(=O)C(C)(C)C)[C@@H](CCO)/C1=C\c1ccccc1	.	-6.5	3.8	.	-1.0	.
CN(/C=C/C(=C\C=[N+](C)c1ccccc1)OCCCS(=O)(=O)[O-])c1ccccc1	2.2	-2.9	20.1*	-0.4	-6.2	14.7
O=C(O)CCC1c2cc3c4cc2OC2Oc5cc6c(cc51)C(CCC(=O)O)c1cc5c7cc1OC(O6)c1cc6cc(c1)Oc1cc(cc(C(=O)O)c1)Oc1cc8cc(c1)C(Oc1cc(c(cc1C5CCC(=O)O)C3CCC(=O)O)OC(O4)c1cc(cc(c1)Oc1cc(cc(C(=O)O)c1)O8)Oc1cc(cc(C(=O)O)c1)Oc1cc(cc2c1)Oc1cc(cc(C(=O)O)c1)O6)O7 (centres undefined)	21.6*	.	.	-150.3	.	-181.6
OCCCNc1ncnc2sc3c(c12)CCN(Cc1ccccc1)C3	32.0*	1.8	-233.9	-5.7	1.4	4.9

High-throughput results deposited in PubChem BioAssay by several laboratories.
